The source of these data is PubChem BioAssay AID1885 (Broad Institute, 2009).

Molecules are shown by their SMILES. Out of some 300,000 compounds screened, about 4,400 (1.5%) were called active. Only a selection was taken, and actives are over-represented in it overall. A number with no mark means an inactive call.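 The calls were made as follows: active = mean inhibition across valid replicates above about 55% (limit read from the data); inconclusive = mean below that limit but half or more replicates reach it; inactive = mean below it, under half of replicates reach it.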

One may read the inhibition as the drop in the measured response relative to a control, in per cent.

A short description of the experiment: Trypanosoma cruzi replication blockers in host cells – luminescence, NIH3T3 host cells, primary screen (AID 1885).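 Also: signal also drops with host cell toxicity which is not excluded here; 0% = plate median of DMSO wells and 100% = zero luminescence signal; higher percent means less beta-gal luminescence so fewer parasites.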 As to conditions: T. cruzi beta-gal in NIH3T3, luminescence, 90 h; stronger effect = higher value; concentration not given here. The gist of the method: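 Assay system: NIH/3T3 host cells with β-galactosidase reporter T. cruzi; input: 5,000 host fibroblasts per well; compound: single 50 nL compound addition per well in DMSO; timing: ≥90 h infection period, 3 h prior cell attachment; measured by: GalScreen β-gal luminescence, detergent lysis, 60 min; evaluation: percent inhibition of parasite-derived β-gal signal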
Consider `O=c1[nH]c(N2CCOCC2)nc2ccccc12`, for which the inhibition is -3.83%.

As for `Fc1ccccc1COc1ccccc1CNCc1ccncc1`, the inhibition was 65.1% (active).

Consider `O=C(NCC(c1ccco1)N1CCc2ccccc2C1)c1ccccc1Cl` (centres undefined), for which the inhibition is -5.54%.

Consider `CN1CCN(/N=C/c2ccc(-c3ccc([N+](=O)[O-])cc3)o2)CC1`, for which the inhibition was 59.9% (active).

Regarding `Cc1cc(-c2ccc(/C=N/n3cnnc3)o2)c([N+](=O)[O-])cc1C`, the inhibition was -3.12%.

`CSc1cccc(NC(=S)N(Cc2ccccc2)Cc2ccccn2)c1`: the inhibition was 2.49%.

As for `O=C1C=C(c2ccc(Cl)cc2)C(=O)N1Nc1ccccc1`, the inhibition was 44.2%.

Take `COc1ccc(NC(=S)NCC2CCN(c3ccc(OC)cc3)C2)cc1` (centres undefined): the inhibition is 6.37%.

On to `Cc1oc(C)c(C(=O)NCCCC(=O)O)c1C(=O)NCCCC(=O)O`, for which the inhibition was -21.2%.

Turning to `O=S(=O)(ON(c1ccccc1)S(=O)(=O)c1ccccc1)c1ccccc1`, the inhibition is -3.86%.

As for `O=C(Cc1nc2ccccc2[nH]c1=O)c1ccc(Cl)cc1`, the inhibition is 0.565%.

For the compound `CC(=O)Nc1ccc(Nc2c3ccccc3nc3ccccc23)cc1`, the inhibition is 59.7% (active).

Turning to `COc1cccc(NC(=O)NCc2ccc(F)cc2)c1`, the inhibition is 1.25%.

On to `COc1cc2ccccc2cc1C(=O)Nc1ccncc1`, for which the inhibition was 6.55%.

Regarding `CN1CCc2ccccc2C1Cc1ccccc1NC(=O)c1sc2ccccc2c1Cl` (centres undefined), the inhibition was 54.6% (active).

Regarding `O=C(Nc1ccccc1C(=O)Nc1ccncc1)c1ccc([N+](=O)[O-])cc1`, the inhibition is 31.4%.

For `O=C(NCCCNC(=O)NC1CCCCC1)NC1CCCCC1`, the inhibition was -9.22%.

Regarding `O=C(NCc1ccccc1)C1=C[C@@H](c2ccc(C(F)(F)F)cc2)C[C@@H](OCc2ccc(CO)cc2)O1`, the inhibition is 63% (active).

Take `O=C(NC(Cc1ccccc1)C(=O)N1CCCC(C(F)(F)F)C1)c1ccccc1` (centres undefined): the inhibition was -16.5%.

With `CCCCCC(=O)N1CCN(S(=O)(=O)c2ccc3c(c2)OCCCO3)CC1`, the inhibition is -5.19%.

In the case of `COc1ccc(N(CC(=O)N2CCOCC2)S(=O)(=O)c2ccccc2)cc1Cl`, the inhibition was -3.61%.

In the case of `COc1ccc(/C=C/C(=O)Nc2c(C)nn(C)c2C)cc1COc1ccc(Br)cc1`, the inhibition is 30.9%.

`CCC(=O)Nc1ccc2nn(-c3ccc(F)cc3)nc2c1`: the inhibition is 55.3% (active).

As to `COc1ccc(CNc2cc(C)cc(C)c2)cc1OC`, the inhibition is -0.404%.
